The record followed here is ChEMBL document CHEMBL3351752, “Discovery and in vivo evaluation of alcohol-containing benzothiazoles as potent dual-targeting bacterial DNA supercoiling inhibitors” (Bioorg Med Chem Lett, 2014).

Data set [1] deals with Staphylococcus aureus. In words: Ratio of MIC for Staphylococcus aureus ATCC 29213 assessed as growth inhibition in presence of 50% horse serum to MIC for Staphylococcus aureus ATCC 29213 assessed as growth inhibition. In kind it is functional.
The test system of the next data set is Haemophilus influenzae. In words: Antibacterial activity against Haemophilus influenzae 49247 assessed as growth inhibition. The data set is classed as functional.
In data set [2] the test system is Streptococcus pyogenes. The experiment in a line: Antimicrobial activity against Streptococcus pyogenes harboring ParE A53S mutant assessed as growth inhibition. In kind it is functional.
Data set [3] deals with Streptococcus pyogenes. In words: Antibacterial activity against Streptococcus pyogenes 51339 assessed as growth inhibition. The data set is classed as functional.
Data set [4] deals with Staphylococcus aureus. In words: Antibacterial activity against Staphylococcus aureus ATCC 29213 assessed as growth inhibition. In kind it is functional.
Data set [5] concerns Staphylococcus aureus. In words: Antimicrobial activity against Staphylococcus aureus harboring GyrB T173N mutant assessed as growth inhibition. In kind it is functional.
Data set [6] concerns Staphylococcus aureus. In words: Antibacterial activity against Staphylococcus aureus ATCC 29213 assessed as growth inhibition in presence of 50% horse serum. In kind it is functional.
Data set [7] has as its system Staphylococcus aureus. In words: Antimicrobial activity against Staphylococcus aureus ATCC 19636 infected in neutropenic mouse assessed as reduction in colony forming units at 30 mg/kg, iv administered as single dose measured 24 hrs post infection relative to control. The data set is classed as functional, organism-based. On the set-up: dose 30 mg/kg.
In data set [8] the test system is Staphylococcus aureus. The experiment in a line: Antimicrobial activity against methicillin-sensitive Staphylococcus aureus infected in neutropenic mouse assessed as reduction in colony forming units administered iv at 2, 4 and 6 hrs post-inoculation measured 24 hrs post infection relative to control. In kind it is functional, organism-based.
Data set [9] deals with Staphylococcus aureus. The experiment in a line: Antimicrobial activity against methicillin-sensitive Staphylococcus aureus infected in neutropenic mouse assessed as log reduction in colony forming units at 100 mg/kg, iv administered at 2, 4 and 6 hrs post-inoculation measured 24 hrs post infection relative to control. The data set is classed as functional.
Data set [10] relates to Staphylococcus aureus. The experiment in a line: Antimicrobial activity against methicillin-sensitive Staphylococcus aureus infected in neutropenic mouse assessed as log reduction in colony forming units at 30 mg/kg, iv administered at 2, 4 and 6 hrs post-inoculation measured 24 hrs post infection relative to control. The data set is classed as functional.
The subject of data set [11] is Staphylococcus aureus. The experiment in a line: Antimicrobial activity against methicillin-sensitive Staphylococcus aureus infected in neutropenic mouse assessed as log reduction in colony forming units at 30 mg/kg, iv administered as single dose measured 24 hrs post infection relative to control. The data set is classed as functional, organism-based. On the set-up: dose 30 mg/kg. The essentials:
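Thigh infection in neutropenic female CD-1 mice (18–22 g), made neutropenic with ip cyclophosphamide (150 mg/kg day −4, 100 mg/kg day −1). Thighs inoculated with about 2 × 10^5 CFU of MSSA S. aureus ATCC 19636 from fresh overnight culture. Single iv dose at 30 mg/kg. Thighs harvested at 24 h, homogenized in saline on ice, serial dilutions plated on charcoal plates, colonies counted; log CFU reduction taken versus matched controls.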

The subject of data set [12] is Staphylococcus aureus. The experiment in a line: Inhibition of Staphylococcus aureus DNA gyrase ATPase subunit GyrA2/GyrB2 after 60 mins by malachite green staining assay.
A short description of data set [13]: Fraction unbound in mouse plasma by ultracentrifugation. The data set is classed as ADME, cell-free. The essentials:
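Compound at 10 µM (1% DMSO) was equilibrated in neat plasma at 37 °C for 60 min. Duplicate aliquots were ultracentrifuged at 250,000g for 4.2 h at 37 °C. Free compound in the plasma-water supernatant was compared with uncentrifuged samples incubated alike. Uncentrifuged samples kept at 20 °C checked degradation, and diltiazem served as stability control. Analysis was by LCMS.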

Data set [14] relates to Staphylococcus aureus. In words: Antimicrobial activity against Staphylococcus aureus ATCC 19636 infected in neutropenic mouse assessed as reduction in colony forming units at 100 mg/kg, po administered as single dose measured 24 hrs post infection relative to control. The data set is classed as functional, organism-based. Also on record: dose 100 mg/kg.
Data set [15] relates to Staphylococcus aureus. In words: Antimicrobial activity against Staphylococcus aureus ATCC 19636 infected in neutropenic mouse assessed as reduction in colony forming units at 25 mg/kg, iv administered as single dose measured 24 hrs post infection relative to control. In kind it is functional, organism-based. On the set-up: dose 25 mg/kg.

In brackets after ≈: the same amount, converted by molar mass. Activity calls are given as the source filed them. The rule behind the calls is not given here.

Regarding `CCNC(=O)Nc1nc2cc(-c3cnc(C(C)O)nc3)cc(-c3ccccn3)c2s1` (centres undefined), the Ratio in the data set with Staphylococcus aureus [1] is listed as 4. The MIC is 0.5 µg/mL (≈ 1.19 µM) with Haemophilus influenzae; 1 µg/mL (≈ 2.38 µM) with Streptococcus pyogenes [2]; 0.06 µg/mL (≈ 0.143 µM) in the data set with Streptococcus pyogenes [3]; 0.03 µg/mL (≈ 0.0713 µM) with Staphylococcus aureus [4]; 0.25 µg/mL (≈ 0.595 µM) in the data set with Staphylococcus aureus [5]; 0.12 µg/mL with Staphylococcus aureus [6].
In the case of `CO[C@@H]1[C@@H](OC(N)=O)[C@@H](O)[C@H](Oc2ccc3c(O)c(NC(=O)c4ccc(O)c(CC=C(C)C)c4)c(=O)oc3c2C)OC1(C)C`, the outcome in the data set on Staphylococcus aureus [7] was Active.
For `CCNC(=O)Nc1nc2cc(-c3cnc(N4CCC(CC)(C(=O)O)CC4)nc3)cc(/C=N/OC)c2s1`, the Activity entry in the data set with Staphylococcus aureus [8] is “Dose-dependent effect”. In addition, the FC is on record as 4 in the data set with Staphylococcus aureus [9] and less than 3 in the data set with Staphylococcus aureus [10]. In addition, the MIC in the data set with Staphylococcus aureus [4] worked out at 0.12 µg/mL (≈ 0.235 µM).
With `CN[C@H](CC(C)C)C(=O)N[C@H]1C(=O)N[C@@H](CC(N)=O)C(=O)N[C@H]2C(=O)N[C@H]3C(=O)N[C@H](C(=O)N[C@H](C(=O)O)c4cc(O)cc(O)c4-c4cc3ccc4O)[C@H](O)c3ccc(c(Cl)c3)Oc3cc2cc(c3O[C@@H]2O[C@H](CO)[C@@H](O)[C@H](O)[C@H]2O[C@H]2C[C@](C)(N)[C@H](O)[C@H](C)O2)Oc2ccc(cc2Cl)[C@H]1O`, the outcome in the data set on Staphylococcus aureus [11] was Active.
As a reminder, the fraction unbound is free concentration divided by total concentration. A higher fraction unbound goes with much free substance. For the compound `CCNC(=O)Nc1nc2cc(-c3cnc(C(C)(C)O)nc3)cc(-c3ccccn3)c2s1`, the Ratio in the data set with Staphylococcus aureus [1] was determined as 4. For the same compound, the MIC is 1 µg/mL (≈ 2.3 µM) with Haemophilus influenzae; 1 µg/mL (≈ 2.3 µM) with Streptococcus pyogenes [2]; 0.12 µg/mL (≈ 0.276 µM) in the data set on Streptococcus pyogenes [3]; 0.06 µg/mL (≈ 0.138 µM) in the data set on Staphylococcus aureus [4]; 0.25 µg/mL (≈ 0.575 µM) with Staphylococcus aureus [5]; 0.25 µg/mL with Staphylococcus aureus [6]. Further, the inhibitory concentration in the data set with Staphylococcus aureus [12] amounted to 0.006 µg/mL. Moreover, the outcome with Staphylococcus aureus [7] and in the data set with Staphylococcus aureus [14] was Active. In [13], the fraction unbound stood at 0.051.
Take `CCNC(=O)Nc1nc2cc(-c3cnc(CO)nc3)cc(-c3ccccn3)c2s1`: in the data set with Staphylococcus aureus [1], the Ratio is reported as 2. For the same compound, the MIC in the data set with Haemophilus influenzae is 0.25 µg/mL (≈ 0.615 µM); with Streptococcus pyogenes [2], 0.5 µg/mL (≈ 1.23 µM); in the data set on Streptococcus pyogenes [3] it was 0.06 µg/mL (≈ 0.148 µM); in the data set with Staphylococcus aureus [4], 0.03 µg/mL (≈ 0.0738 µM); in the data set with Staphylococcus aureus [5] it was 0.25 µg/mL (≈ 0.615 µM); in the data set on Staphylococcus aureus [6], 0.06 µg/mL.
As to `CCNC(=O)Nc1nc2cc(-c3cnc(N4CCC(CC)(C(=O)O)CC4)nc3)cc(-c3ccccn3)c2s1`, in the data set with Staphylococcus aureus [1], the Ratio was 64. Moreover, the MIC with Haemophilus influenzae amounted to 4 µg/mL (≈ 7.52 µM); with Streptococcus pyogenes [2] it was 0.5 µg/mL (≈ 0.94 µM); in the data set on Streptococcus pyogenes [3], 0.06 µg/mL (≈ 0.113 µM); in the data set with Staphylococcus aureus [4], 0.06 µg/mL (≈ 0.113 µM); with Staphylococcus aureus [5], 0.25 µg/mL (≈ 0.47 µM); in the data set with Staphylococcus aureus [6], 4 µg/mL. Also, the Activity result in the data set on Staphylococcus aureus [8] was “Dose-dependent effect”. Moreover, the FC is 4 in the data set on Staphylococcus aureus [9] and less than 3 with Staphylococcus aureus [10].
Take `CC(=O)NC[C@H]1CN(c2ccc(N3CCOCC3)c(F)c2)C(=O)O1`: the outcome in the data set with Staphylococcus aureus [15] was Active.
Turning to `CCNC(=O)Nc1nc2cc(-c3cnc(C(C)(C)O)nc3)cc(-c3cc(CN4CC(C)(O)C4)ccn3)c2s1`, the MIC in the data set with Haemophilus influenzae came to 4 µg/mL (≈ 7.5 µM); in the data set with Streptococcus pyogenes [3] it was 0.12 µg/mL (≈ 0.225 µM); in the data set on Staphylococcus aureus [4], 0.5 µg/mL (≈ 0.937 µM); in the data set with Staphylococcus aureus [6], 0.5 µg/mL. In the data set on Staphylococcus aureus [12], this compound returned an inhibitory concentration of 0.011 µg/mL. This compound also gave a fraction unbound in data set [13] of 0.223.
As for `CCNC(=O)Nc1nc2cc(-c3cnc(C(C)(C)O)nc3)cc(-c3cc(CN4CCCC4)ccn3)c2s1`, the MIC with Haemophilus influenzae is 4 µg/mL (≈ 7.73 µM); in the data set with Streptococcus pyogenes [3] it was 0.5 µg/mL (≈ 0.966 µM); with Staphylococcus aureus [4] it was 0.5 µg/mL (≈ 0.966 µM); in the data set on Staphylococcus aureus [6] it was 0.5 µg/mL. In the data set on Staphylococcus aureus [12], the inhibitory concentration is 0.012 µg/mL. In addition, the fraction unbound in data set [13] turned out to be 0.067.
Regarding `CCNC(=O)Nc1nc2cc(-c3cnc(C(C)(C)O)nc3)cc(-c3cc(CN4CCC(C)(O)C4)ccn3)c2s1` (centres undefined), the MIC is 8 µg/mL (≈ 14.6 µM) in the data set with Haemophilus influenzae, 0.25 µg/mL (≈ 0.456 µM) in the data set on Streptococcus pyogenes [3], 0.5 µg/mL (≈ 0.913 µM) with Staphylococcus aureus [4] and 0.25 µg/mL in the data set on Staphylococcus aureus [6]. This compound gave an inhibitory concentration with Staphylococcus aureus [12] of 0.008 µg/mL. In [13], this compound showed a fraction unbound of 0.194.
With `CCNC(=O)Nc1nc2cc(-c3cnc(C(C)(C)O)nc3)cc(-c3cc(CN4CCC(F)(F)C4)ccn3)c2s1`, the MIC in the data set with Haemophilus influenzae is greater than 16 µg/mL; with Streptococcus pyogenes [3] it was 0.03 µg/mL (≈ 0.0542 µM); with Staphylococcus aureus [4] it was 0.06 µg/mL (≈ 0.108 µM); in the data set with Staphylococcus aureus [6], 0.25 µg/mL. Moreover, in the data set with Staphylococcus aureus [12], the inhibitory concentration turned out to be 0.007 µg/mL. In data set [13], this compound had a free fraction (fraction unbound) of 0.041.
With `CCNC(=O)Nc1nc2cc(-c3cnc(C(C)(C)O)nc3)cc(-c3cc(CN4CC(O)C4)ccn3)c2s1`, the MIC in the data set with Haemophilus influenzae was 2 µg/mL (≈ 3.85 µM); with Streptococcus pyogenes [3], 0.25 µg/mL (≈ 0.481 µM); in the data set with Staphylococcus aureus [4], 1 µg/mL (≈ 1.92 µM); in the data set with Staphylococcus aureus [6], 1 µg/mL. In the data set with Staphylococcus aureus [12], the inhibitory concentration amounted to 0.004 µg/mL. Besides, the fraction unbound in data set [13] came out at 0.22.
On to `CCNC(=O)Nc1nc2cc(-c3cnc(C(C)(C)O)nc3)cc(-c3cc(CN4CC[C@@H](F)C4)ccn3)c2s1`, for which the MIC in the data set with Haemophilus influenzae came to 1 µg/mL (≈ 1.87 µM); with Streptococcus pyogenes [3], 0.06 µg/mL (≈ 0.112 µM); in the data set with Staphylococcus aureus [4] it was 0.06 µg/mL (≈ 0.112 µM); with Staphylococcus aureus [6], 0.25 µg/mL. This compound also had an inhibitory concentration with Staphylococcus aureus [12] of 0.005 µg/mL. The compound further gave a fraction unbound in [13] of 0.063.
Turning to `CCNC(=O)Nc1nc2cc(-c3cnc(C(C)(C)O)nc3)cc(-c3cc(CN4CC[C@@H](O)C4)ccn3)c2s1`, the MIC in the data set with Haemophilus influenzae is 4 µg/mL (≈ 7.5 µM); in the data set on Streptococcus pyogenes [3], 0.25 µg/mL (≈ 0.468 µM); in the data set on Staphylococcus aureus [4], 0.5 µg/mL (≈ 0.937 µM); in the data set with Staphylococcus aureus [6], 0.5 µg/mL. The compound further displayed an inhibitory concentration with Staphylococcus aureus [12] of 0.007 µg/mL. In addition, in data set [13], the fraction unbound is 0.194.
